Reference: ChEMBL document CHEMBL4619808, “Tailoring the Physicochemical Properties of Antimicrobial Peptides onto a Thiazole-Based γ-Peptide Foldamer” (J Med Chem, 2020)
Values after ≈ are worked out from the molar mass of the structure shown. Active and inactive are the calls of the source. The rule behind the calls is not given here.

Experiments:
[1] = system: Escherichia coli; assay: Microbicidal activity against Escherichia coli ATCC 8739 assessed as inhibition of colony growth incubated for 24 hrs followed by replating and further incubated for 24 hrs; type: functional; conditions: ATCC 8739, 24 h
[2] = system: Bacillus subtilis; assay: Microbicidal activity against Bacillus subtilis ATCC 6633 assessed as inhibition of colony growth incubated for 24 hrs followed by replating and further incubated for 24 hrs; type: functional; conditions: ATCC 6633, 24 h
[3] = system: Enterococcus faecalis; assay: Antimicrobial activity against Enterococcus faecalis ATCC 29121 assessed as inhibition of microbial growth incubated for 24 hrs; type: functional; conditions: ATCC 29121, 24 h
Procedure, shortened: (§1)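 Broth microdilution. Strains grown overnight on TSA at 37°C, suspended to 10⁸ CFU/mL in Tryptone-Sel, then diluted to 10⁶ CFU/mL in double-strength Mueller-Hinton broth. Two-fold serial dilutions in sterile water (pH 7.4–7.7) mixed 1:1 with inoculum. Incubation 24 h at 37°C. MIC is the lowest concentration inhibiting growth. Duplicate wells, three independent experiments.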

[4] = system: Escherichia coli; assay: Antimicrobial activity against Escherichia coli ATCC 8739 assessed as inhibition of microbial growth measured after 8 passes in presence of sublethal compound concentration concentrations; type: functional
[5] = system: Escherichia coli; assay: Antimicrobial activity against Escherichia coli ATCC 8739 assessed as reduction in viable bacterial cell count at 8 times MIC incubated up to 120 mins by time kill assay relative to control; type: functional
[6] = system: Escherichia coli; assay: Antimicrobial activity against Escherichia coli ATCC 8739 assessed as effect on bacterial morphology by measuring bacterial length at 1 to 8 times MIC incubated for 60 mins by surface electron microscopy (reference value: 2 micrometer); type: functional
[7] = system: Escherichia coli; assay: Antimicrobial activity against Escherichia coli ATCC 8739 assessed as induction of spherical elements around bacteria at 1 to 8 times MIC incubated for 60 mins by surface electron microscopy; type: functional, organism-based
[8] = system: Enterococcus faecalis; assay: Microbicidal activity against Enterococcus faecalis ATCC 29121 assessed as inhibition of colony growth incubated for 24 hrs followed by replating and further incubated for 24 hrs; type: functional; conditions: ATCC 29121, 24 h
[9] = system: Staphylococcus aureus; assay: Microbicidal activity against Staphylococcus aureus ATCC 6538 assessed as inhibition of colony growth incubated for 24 hrs followed by replating and further incubated for 24 hrs; type: functional; conditions: ATCC 6538, 24 h
[10] = system: Escherichia coli; assay: Antimicrobial activity against Escherichia coli ATCC 8739 assessed as reduction in viable bacterial cell count at 4 to 8 times MIC incubated for 40 to 60 mins by time kill assay relative to control; type: functional, organism-based
[11] = system: Pseudomonas aeruginosa; assay: Microbicidal activity against Pseudomonas aeruginosa ATCC 9027 assessed as inhibition of colony growth incubated for 24 hrs followed by replating and further incubated for 24 hrs; type: functional; conditions: ATCC 9027, 24 h
[12] = system: Escherichia coli; assay: Antimicrobial activity against Escherichia coli ATCC 8739 assessed as reduction in viable bacterial cell count at 1 times MIC incubated up to 120 mins by time kill assay relative to control; type: functional
[13] = system: Escherichia coli; assay: Induction of membrane depolarization in Escherichia coli ATCC 8739 incubated for 2 hrs by [DiSC3(5)] probe based fluorescence assay; type: functional, organism-based
Procedure, shortened: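 E. coli ATCC8739 grown 2 h at 37°C in Mueller-Hinton broth, washed and resuspended in 20 mM glucose/5 mM HEPES pH 7.2 to OD600 0.05. DiSC3(5) added at 0.6 µM final and preincubated at 37°C until fluorescence stabilized. Compound added at 0.19–12.5 µM final; fluorescence (ex 620, em 670 nm) followed over 30 min. Duplicate, three independent experiments.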

[14] = system: Escherichia coli; assay: Antimicrobial activity against Escherichia coli ATCC 8739 assessed as induction of blisters and protruding vesicles on cell surface at 1 to 8 times MIC incubated for 60 mins by surface electron microscopy; type: functional, organism-based
[15] = system: Candida albicans; assay: Antimicrobial activity against Candida albicans ATCC 10231 assessed as inhibition of microbial growth incubated for 48 hrs; type: functional; conditions: ATCC 10231, 48 h
Procedure, shortened: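 C. albicans grown 48 h on Sabouraud at 20–25°C, suspended to 10⁸ CFU/mL, then diluted to 10⁶ CFU/mL in double-strength Mueller-Hinton broth. Two-fold serial dilutions in water (pH 7.4–7.7) mixed 1:1 with inoculum. Incubation 48 h at 25°C. MIC is the lowest concentration inhibiting growth. Duplicate wells, three independent experiments.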

[16] = Hemolytic activity in human RBC assessed as induction of hemolysis incubated for 1 hr; type: cell-based, Erythrocyte; conditions: red blood cells (erythrocytes), read-out: HD50
Procedure, shortened: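 Human RBCs washed in PBS and used at 5% packed cell volume, mixed 1:1 with two-fold serial dilutions in PBS (pH 7.4–7.7). Incubation 1 h at 37°C, then centrifugation at 1500g for 10 min at 5°C. Supernatant absorbance read at 490 nm against PBS (0%) and 1% SDS/Tris (100%) controls. HC50 from three independent experiments, double duplicate.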

[17] = system: Escherichia coli; assay: Antimicrobial activity against Escherichia coli ATCC 8739 assessed as increase in region of cellular aggregation at 1 to 8 times MIC incubated for 60 mins by surface electron microscopy; type: functional, organism-based
[18] = system: Staphylococcus aureus; assay: Antimicrobial activity against Staphylococcus aureus ATCC 6538 assessed as inhibition of microbial growth incubated for 24 hrs; type: functional; conditions: ATCC 6538, 24 h; procedure, shortened: as §1
[19] = system: Escherichia coli; assay: Antimicrobial activity against Escherichia coli ATCC 8739 assessed as inhibition of microbial growth incubated for 24 hrs; type: functional; conditions: ATCC 8739, 24 h; procedure, shortened: as §1
[20] = system: Candida albicans; assay: Microbicidal activity against Candida albicans ATCC 10231 assessed as inhibition of colony growth incubated for 48 hrs followed by replating and further incubated for 48 hrs; type: functional; conditions: ATCC 10231, 48 h
[21] = system: Bacillus subtilis; assay: Antimicrobial activity against Bacillus subtilis ATCC 6633 assessed as inhibition of microbial growth incubated for 24 hrs; type: functional; conditions: ATCC 6633, 24 h; procedure, shortened: as §1
[22] = system: Pseudomonas aeruginosa; assay: Antimicrobial activity against Pseudomonas aeruginosa ATCC 9027 assessed as inhibition of microbial growth incubated for 24 hrs; type: functional; conditions: ATCC 9027, 24 h; procedure, shortened: as §1

MIC [3]: 20.8 µM | MIC [15]: 6.2 µM | MIC [18]: 3.1 µM | MIC [19]: 1.8 µM | MIC [21]: 0.6 µM | MIC [22]: 4.2 µM
SMILES: CC(=O)N[C@@H](CCCNC(=N)N)c1nc(C)sc1C(=O)N[C@@H](C)c1nc(CCCNC(=N)N)sc1C(=O)N[C@@H](C)c1nc(C)sc1C(=O)N[C@@H](CCCNC(=N)N)c1nc(C)sc1C(=O)N[C@@H](C)c1nc(CCCNC(=N)N)sc1C(=O)N[C@@H](C)c1nc(C)sc1C(=O)N[C@@H](CCCNC(=N)N)c1nc(C)sc1C(=O)N[C@@H](C)c1nc(CCCNC(=N)N)sc1C(=O)N[C@@H](C)c1nc(C)sc1C(=O)N[C@@H](CCCNC(=N)N)c1nc(C)sc1C(=O)N[C@@H](C)c1nc(CCCNC(=N)N)sc1C(=O)N[C@@H](C)c1nc(C)sc1C(N)=O
MBC [1]: 2.3 µM (≈ 6.34 µg/mL) | MBC [2]: 0.8 µM (≈ 2.21 µg/mL) | MIC [4]: Active | Activity [5]: 4.73 log10CFU/ml | Activity [6]: 1.3 um | Activity [7]: Dose-dependent effect | MBC [8]: 25 µM (≈ 69 µg/mL) | MBC [9]: 7.8 µM (≈ 21.5 µg/mL) | Activity [10]: Active | MBC [11]: 4.7 µM (≈ 13 µg/mL) | Activity [12]: 0.95 log10CFU/ml | Activity [13]: Dose-dependent effect | Activity [14]: Active | HC50 at 1 h [16]: > 100 µM | Activity [17]: Active | MBC [20]: 6.2 µM (≈ 17.1 µg/mL)
